# From PubChem BioAssay
# A selection: hits, their analogues and other compounds. The true share with any hit is near 1.4%.
# FXIIa inh 1536 – human FXIIa protease inhibitors, primary screen, biochemical, 1536-well | Coagulation factor XII (Homo sapiens), P00748 | inhibition, % at 5 µM | purified FXIIa, Boc-QGR-AMC fluorogenic substrate, 2 h | 220,000 compounds, 0.3% hits; in the data active = inhibition above about 40%;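 note: 0% = enzyme with no compound and 100% = blank without enzyme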
# FXIa inh 1536 – human FXIa protease inhibitors, primary screen, biochemical, 1536-well; 220,000 compounds, 0.14% hits; inhibition, % at 5 µM; purified FXIa, Boc-Glu-Ala-Arg-AMC fluorogenic substrate; Coagulation factor XI (Homo sapiens), P03951;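 active = inhibition of at least 40%; inactive = inhibition below 40%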;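 note: fluorescence of freed AMC excited at 355 nm; 0% = enzyme without compound and 100% = no enzyme blank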
# Thrombin inh – human alpha-thrombin inhibitors, primary screen, counter-screen for coagulation protease inhibitor project, biochemical, 1536-well, fluorogenic AMC substrate | Prothrombin (Homo sapiens), P00734 | Boc-VPR-AMC fluorogenic substrate cleavage | inhibition, % at 5 µM | 220,000 compounds, 0.26% hits | AID 1046, 2008;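 active = inhibition at or above 40%; inactive = inhibition below 40%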;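 note: 0% = enzyme with no compound and 100% = wells without enzyme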
#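 Material: human alpha-thrombin protein. Incubation: reaction at ambient temperature. Technique: fluorescence of released AMC, ex 355 nm, em 460 nm. Control set: no-compound enzyme wells and no-enzyme blanks. Also added: Boc-VPR-AMC substrate, 15 µM final. Buffer or medium: pH 7.5 Tris (50 mM) with NaCl 150 mM, Tween 20 0.05%.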
# Rce1 inhib – yeast Rce1p protease inhibitors, primary screen, biochemical, fluorescence, cell-free homogeneous; CAAX prenyl protease 2 (Saccharomyces cerevisiae (strain ATCC 204508 / S288c)), Q03530; yeast membranes, quenched prenylated peptide cleavage fluorescence; calls only; 290,000 compounds, 0.27% hits; AID 2563, 2010;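 active = fall in fluorescence gain of 50% or more versus controls, with final raw signal at or below 3038400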;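 note: plate controls were neutral control wells for no effect and wells lacking membranes for full effect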
# Target sequence (Q03530 whole entry, looked up): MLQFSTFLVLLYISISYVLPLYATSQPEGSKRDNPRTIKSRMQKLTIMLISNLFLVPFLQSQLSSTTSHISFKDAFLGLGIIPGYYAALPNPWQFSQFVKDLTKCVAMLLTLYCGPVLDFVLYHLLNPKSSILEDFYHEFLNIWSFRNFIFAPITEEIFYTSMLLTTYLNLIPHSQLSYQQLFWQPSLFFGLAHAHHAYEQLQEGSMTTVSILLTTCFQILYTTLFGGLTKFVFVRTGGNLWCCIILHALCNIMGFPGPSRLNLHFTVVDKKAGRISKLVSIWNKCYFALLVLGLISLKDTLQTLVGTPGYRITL
# KLK5 inh – human KLK5 protease inhibitors, primary screen, biochemical, 1536-well; AID 873, 2007; inhibition, % at 5 µM; recombinant hK5, fluorogenic AMC substrate cleavage; Kallikrein-5 (Homo sapiens), Q9Y337; 210,000 compounds, 0.59% hits;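 active = inhibition of 40% or more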;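 note: 0% = enzyme controls without compound and 100% = no-enzyme blanks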
# Target sequence (Q9Y337 67-293 limits assumed): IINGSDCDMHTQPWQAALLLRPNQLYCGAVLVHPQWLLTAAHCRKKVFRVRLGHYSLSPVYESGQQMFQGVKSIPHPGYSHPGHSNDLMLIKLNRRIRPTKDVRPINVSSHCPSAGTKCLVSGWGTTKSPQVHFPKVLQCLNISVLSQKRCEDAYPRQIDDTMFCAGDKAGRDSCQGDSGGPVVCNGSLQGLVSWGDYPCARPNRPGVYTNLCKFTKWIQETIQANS
# CTSL1 counter – Fasciola hepatica cathepsin L1 inhibitors, primary screen, counter-screen for PFM18AAP inhibitor project, biochemical, QFRET, fluorogenic peptide substrate. AID 1906, 2009. recombinant F. hepatica cathepsin L1, Z-Leu-Arg-MCA fluorescence. inhibition, % at 5.96 µM. 300,000 compounds, 0.49% hits;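 active = inhibition above the mean of all tested compounds plus 3 SD, set per screening campaign, cut at about 17% in these data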;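 note: 0% = plate median of test compound wells and 100% = 1 µM Z-Phe-Ala-diazomethylketone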
# * marks the source's active call; other numbers are inactive results; i = inactive; nt = no result given; + = active, no number.
SMILES,FXIIa inh 1536,FXIa inh 1536,Thrombin inh,Rce1 inhib,KLK5 inh,CTSL1 counter
Cc1nc(N2CCOCC2)c2cc(-c3ccccc3)sc2n1,17,9,2,+,-5,3
Cc1cc(=O)n2c(n1)SCOC2,43*,21,5,i,35,-2
O=C(c1ccc(S(=O)(=O)N2CCCCCC2)cc1)N1CCN(c2ccccc2)CC1,nt,nt,nt,i,nt,0
Cn1c(CC(=O)Nc2ccccc2Cl)nnc1SCC(=O)Nc1nncs1,nt,nt,nt,i,nt,2
N#CN(CC(N)=O)c1nc(N2CCCCC2)nc(N2CCCCC2)n1,18,1,1,i,-8,25*
O=C(NCCSc1ccccc1)c1ccccc1,0,-6,0,i,89*,0
COc1cc(OC)cc(OC(=O)c2ccc3c(=O)n4c(nc3c2)CCC4)c1,nt,nt,nt,i,nt,6
CCOc1ccc(N(CC(=O)Nc2ccc(OC)cc2)S(=O)(=O)c2c(C)noc2C)cc1,9,2,-4,i,0,-1
Cc1ccc(N(C)S(=O)(=O)c2ccc(-c3cnc(C4CC4)o3)cc2)cc1,nt,nt,nt,i,nt,-5
CCOc1ccc(N(CC(=O)NC2CC3CCC2C3)S(=O)(=O)c2ccc(C)cc2)cc1 (stereo unspecified),nt,nt,nt,i,nt,0
Cc1ccc(S(=O)(=O)C(NC(=O)c2ccccc2)=C(Cl)Cl)cc1,nt,nt,nt,i,nt,6
O=C(CNc1cccc(S(=O)(=O)N2CCOCC2)c1)Nc1ccccc1F,nt,nt,nt,nt,nt,-3
COc1ccc(CN2CCNC(=O)C2CC(=O)N(C)CCC2CCOCC2)c(OC)c1 (stereo unspecified),nt,nt,nt,i,nt,1
CCCC(=O)n1nc(-c2ccc(C)cc2)nc1NCc1ccco1,3,-2,58*,i,nt,-1
C=CCc1c(C)[nH]c2c(OC)cccc2c1=S,29,26,20,i,46*,0
N=C(N)c1ccc(/C=C/c2ccc(C(=N)N)cc2O)cc1,7,5,-5,+,3,-1
Cc1cc(C)n(CC(O)Cn2c(C)c(C)c3ccccc32)n1 (stereo unspecified),-4,-4,-7,i,13,19*
CCc1c(C)nc(SCc2ccccn2)[nH]c1=O,2,-8,-4,i,-17,-5
COc1ccc(N(CC(=O)N/N=C/c2ccc(F)cc2)S(=O)(=O)c2ccccc2)cc1,nt,nt,nt,i,nt,-2
CC(Sc1nnc2ccccn12)C(=O)Nc1ccc(Cl)cn1 (stereo unspecified),17,1,-6,i,-8,0
Cc1ccc(N=Nc2c(N)n(-c3ccccc3)[nH]c2=O)cc1,16,18,22,i,40*,2
COC(=O)c1ccc(Nc2nc(C)cc(=O)[nH]2)cc1,41*,24,3,i,-16,7
Cc1cc(C)c(S(=O)(=O)/N=C2/C=C(Sc3ncn[nH]3)C(=O)c3ccccc32)cc1C,11,-4,-1,nt,-74,92*
Cc1ccc(C)c(NC(=O)CSc2nnc(-c3ccco3)o2)c1,5,-2,-20,i,-15,0
Cc1cccc(OCC(=O)N/N=C/c2ccc(N(C)C)cc2)c1,8,-2,-2,i,0,2
SMILES,FXIIa inh 1536,FXIa inh 1536,Thrombin inh,Rce1 inhib,KLK5 inh,CTSL1 counter
O=C(CSc1ccc(Cl)cc1)NCc1ccncc1,0,-7,-3,i,-12,2
COC(C[C@H]1O[C@H]1C(=O)[C@H](C)OCc1ccccc1)OC,nt,nt,nt,i,nt,76*
O=C(NC1CCCC1)c1cc(-c2ccc(Cl)cc2Cl)on1,nt,nt,nt,i,nt,-5
Cc1c(C=O)c(Cl)n(C)c(=O)c1C#N,7,2,-6,i,3,67*
Clc1ccccc1OCc1nc(-c2ccccn2)no1,1,3,2,i,48*,-2
CCc1ccccc1NC(=O)c1nnn(CC(=O)Nc2cccc(C)c2)c1N,-2,-9,-10,i,43*,1
COc1ccc(CC(=O)NCc2cccs2)cc1,0,-2,-6,i,1,0
CC(C)CC(NC(=O)/C(=C/c1ccco1)NC(=O)c1ccc(Br)o1)C(=O)O (stereo unspecified),nt,nt,nt,i,nt,23*
Cc1c(NC(=S)/C=C2\N(C)c3ccccc3C2(C)C)c(=O)n(-c2ccccc2)n1C,19,10,26,i,67*,2
Cc1nn(-c2ccccc2)c(Cl)c1CN(C(=O)CCl)c1ccc(Cl)cc1,17,8,19,i,45*,2
Cc1c(Cl)cccc1NC(=O)Cc1ccc([N+](=O)[O-])cc1,9,-3,96*,i,3,-3
Cc1ccccc1C(=O)NC(NC(=S)Nc1ccc(S(N)(=O)=O)cc1)C(Cl)(Cl)Cl (stereo unspecified),6,3,-10,i,-19,-1
Cc1ccc(N2CCN(S(=O)(=O)c3ccc4c(c3)oc(=O)n4C)CC2C)cc1 (stereo unspecified),nt,nt,nt,i,nt,9
COc1ccc(C2OC(=O)Cc3cc(OC)c(OC)cc32)cc1 (stereo unspecified),2,-4,-1,i,-4,10
COc1ccc2nc(-c3ccco3)c(-c3ccco3)nc2c1,1,3,-18,i,-3,11
CSCC[C@H](Nc1ncnc2sc(C)c(C)c12)C(=O)O,-4,-3,-26,i,-3,19*
CCOC(=O)N1CCN(C(=O)c2oc3ccc(S(=O)(=O)N4CCCCCC4)cc3c2C)CC1,15,9,-1,i,-12,-3
CC(C)(C)NC(=O)NC(=O)COC(=O)CNS(=O)(=O)/C=C/c1ccccc1,13,-2,-10,i,-8,-13
COc1ccc(CN2C(=O)c3cccnc3C2Nc2cc(Cl)ccc2OC)cc1 (stereo unspecified),14,5,5,i,46*,-7
CC(CCN1C(Nc2ccccc2)=NC[C@@H]1Cc1ccccc1)c1ccccc1 (stereo partly specified),nt,nt,nt,i,nt,0
FC(F)Oc1ccc(C2N=C(c3ccccc3)NO2)cc1 (stereo unspecified),nt,nt,nt,i,nt,-1
COC(=O)c1sccc1N(C)S(C)(=O)=O,11,2,0,i,4,0
O=c1c2ccccc2c(=O)n(Cc2ccccc2)n1Cc1ccccc1,14,7,0,i,-1,2
C=C(CCC(=O)c1ccccc1)C(=O)c1ccccc1,-6,-1,41*,i,19,41*
